GC-A act: GC-A (human) enzyme activation; P16066; HEK293 GC-A cells, cGMP TR-FRET, EC30 ANP; 0% at EC30 ANP, 100% saturating ANP; activation, % at 10 µM; 0.14% of 370,000 active; AID 1671463; in the data active = activation above about 40%
Target sequence (P16066 whole entry, looked up): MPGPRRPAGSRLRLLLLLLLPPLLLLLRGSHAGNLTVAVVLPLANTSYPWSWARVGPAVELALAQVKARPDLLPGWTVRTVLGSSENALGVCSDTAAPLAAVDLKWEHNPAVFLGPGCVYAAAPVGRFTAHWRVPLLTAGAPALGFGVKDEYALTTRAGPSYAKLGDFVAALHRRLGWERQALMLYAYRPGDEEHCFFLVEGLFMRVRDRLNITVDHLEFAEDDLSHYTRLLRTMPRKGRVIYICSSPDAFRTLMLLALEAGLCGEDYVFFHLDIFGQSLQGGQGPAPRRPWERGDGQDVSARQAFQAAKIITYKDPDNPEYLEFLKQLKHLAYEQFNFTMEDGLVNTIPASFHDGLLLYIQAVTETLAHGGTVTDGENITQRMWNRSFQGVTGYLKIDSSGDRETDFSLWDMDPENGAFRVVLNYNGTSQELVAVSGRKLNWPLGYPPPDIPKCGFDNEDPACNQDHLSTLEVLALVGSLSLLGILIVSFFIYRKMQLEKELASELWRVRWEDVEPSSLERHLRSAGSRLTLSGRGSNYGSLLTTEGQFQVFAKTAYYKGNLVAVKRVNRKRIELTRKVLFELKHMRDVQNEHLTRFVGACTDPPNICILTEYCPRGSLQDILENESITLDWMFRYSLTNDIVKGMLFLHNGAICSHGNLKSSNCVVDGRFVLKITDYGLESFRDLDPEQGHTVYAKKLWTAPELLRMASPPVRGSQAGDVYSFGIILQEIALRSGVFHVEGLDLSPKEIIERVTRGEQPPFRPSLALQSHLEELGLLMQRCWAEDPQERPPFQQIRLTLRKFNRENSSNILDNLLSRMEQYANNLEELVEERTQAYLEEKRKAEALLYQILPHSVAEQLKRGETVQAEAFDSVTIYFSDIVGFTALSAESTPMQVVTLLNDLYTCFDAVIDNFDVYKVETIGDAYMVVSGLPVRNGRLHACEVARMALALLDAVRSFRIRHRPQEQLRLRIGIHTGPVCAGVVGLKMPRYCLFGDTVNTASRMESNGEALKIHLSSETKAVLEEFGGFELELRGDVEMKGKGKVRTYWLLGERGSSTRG
aDG glyco act: increases alpha dystroglycan glycosylation; Pro5-aDG cells, alpha-DG glycosylation AlphaScreen (IIH6); 0% Pro5, 100% B10-LARGE cell signal; activation, % at 10 µM; 0.22% of 360,000 active;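 active = activation of at least 8% versus controls, or a plate z-score of at least 8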;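 note: Pro5 are CHO cells carrying HIG-tagged alpha-DG that lacks glycosylation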
Hep lipid drop: modulators of hepatic lipid droplet formation | AID 1656 | AML12 mouse hepatocytes, oleate lipid droplets, BODIPY imaging | 0.4% of 240,000 active | inhibition, % at 6.5 µM;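 active = lipid droplet intensity inhibited by at least 50%, with more than 500 cells counted; inconclusive = wells with under 300 cells, treated as cytotoxic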
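Assay system: AML12 mouse liver cells | Compound: 6.5 µM single-point dosing | Schedule: Overnight exposure | Technique: Fluorescence imaging, 20x objective, two fields per well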
GC-B act: GC-B (human) receptor activation. P20594. HEK293-GC-B cells, CNP EC30, cGMP TR-FRET; 0% at EC30 CNP, 100% saturating CNP. activation, % at 10 µM. 0.11% of 370,000 active. AID 1920062;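 active = activation at 10 µM reaching about 35% in either raw or pattern-adjusted values, limit read from the data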
GRIN3A LBD mod: modulates the human NR3A ligand-binding domain | NR3A LBD differential scanning fluorimetry, Tm shift; 0% = protein alone, 100% = glycine-bound protein | Tm shift relative to glycine control, % at 25 µM | 2.5% of 340,000 active | AID 1259313;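 active = melting temperature shift of at least 10% of the positive control shift, at one fixed dose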
JMJD2C inh: inhibitors of human GASC-1 (JMJD2C) demethylase; GST-JMJD2C(1-420) H3K9me3 demethylation, DELFIA europium; inhibition, % at 2.35 µM; 0.069% of 330,000 active;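 active = more than half of a compound's replicate wells show inhibition beyond 50%, single wells judged on their own value; inconclusive = some, but no more than half, of replicates pass 50% inhibition; inactive = no replicate passes 50% inhibition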;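 note: signal counts dimethyl H3K9 product captured on neutravidin plate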
Of the large screens only hits and unclear results are named; the others gave an inactive call. In the library only some 3% were active in any assay of this set; here they are far more common.

CSc1nc2ccc(NC(=O)c3cc4ccccc4o3)cc2s1	GRIN3A LBD mod 19
CCCC(=O)Nc1ccc(-c2csc(NNC(C)=O)n2)cc1	none
CCCC1CCC2(CC1)CCC2OC(=O)Nc1cccc(C(F)(F)F)c1 (stereo unspecified)	none (no result: aDG glyco act, Hep lipid drop, GRIN3A LBD mod, JMJD2C inh)
O=C(CN1C(=O)NC(Cc2c[nH]c3ccccc23)C1=O)Nc1cccc(S(=O)(=O)N2CCCCCC2)c1 (stereo unspecified)	GRIN3A LBD mod 16
Nc1c(Cl)ncnc1N/N=C/c1ccccn1	none (no result: aDG glyco act)
COC(=O)[C@H](CC(C)C)N(CCCc1cn(CC2CCCCC2)nn1)S(=O)(=O)c1ccccc1Br	none (no result: aDG glyco act, Hep lipid drop, GRIN3A LBD mod, JMJD2C inh)
C[C@H](O)[C@@H]1CN2CCc3c([nH]c4c(-c5ccc6c(c5)OCO6)cccc34)[C@@H]2C[C@@H]1N(C)C(=O)Nc1ccccc1	none (no result: aDG glyco act, Hep lipid drop, GRIN3A LBD mod, JMJD2C inh)
CC(Sc1nnc(-c2ccco2)n1C)C(=O)Nc1nccs1 (stereo unspecified)	GRIN3A LBD mod 20.8 (no result: Hep lipid drop)
N=c1nc(-c2ccccc2)ccn1O	JMJD2C inh 53 (no result: Hep lipid drop)
COc1ccc(C(N)=S)cc1	GRIN3A LBD mod 29
COc1ccc2nc(NC(=O)CSC3=NCCS3)sc2c1	none (no result: Hep lipid drop)
COc1cc(NC(=O)c2ccc(N)nc2)cc(C(=O)Nc2cccc(C(F)(F)F)c2)c1	GRIN3A LBD mod 30.1
COc1cc(/C=N\NC(=O)c2sc(N)nc2C)cc(OC)c1OC	GRIN3A LBD mod 17 (no result: Hep lipid drop)
CCOc1ccc(/C=C(\C#N)C(=O)NCC2CCCO2)cc1OCC (stereo unspecified)	GRIN3A LBD mod 13
CCCCCCCCCCOC(=O)Cn1c(COc2ccc(Cl)cc2)[n+](C)c2ccccc21	GRIN3A LBD mod 20.7
CC(C)(C)OC(=O)NCc1ccccc1/C=C/S(=O)(=O)NCCc1ccccc1	none (no result: aDG glyco act, Hep lipid drop, GRIN3A LBD mod, JMJD2C inh)
O=C1N=c2ccccc2=C1c1sc(Nc2cccc(O)c2)nc1O	GRIN3A LBD mod 25.2
NC(=O)c1ccccc1NC(=O)CCCCCn1nnc2ccccc2c1=O	GRIN3A LBD mod 12 (no result: Hep lipid drop)
COc1ccc(Nc2nc(-c3cccc([N+](=O)[O-])c3)nc3ccccc23)cc1	GRIN3A LBD mod 46.2
COc1ccc(Nc2nc(-c3ccccc3)nc3ccccc23)cc1	GRIN3A LBD mod 34.2
O=C(NCc1csc2ccc(Cl)cc12)Nc1ccccc1	GRIN3A LBD mod 22.6
Cc1ccc(NC(=O)CC2C(=O)N(Cc3ccccc3)C(=S)N2NC(=O)c2ccccc2)c(C)c1 (stereo unspecified)	GRIN3A LBD mod 11
O=C(O)c1cc(O)c2c(c1)[C@H]([C@H]1c3cc(C(=O)O)cc(O)c3C(=O)c3c(O[C@@H]4O[C@H](CO)[C@@H](O)[C@H](O)[C@H]4O)cccc31)c1cccc(OC3O[C@H](CO)[C@@H](O)[C@H](O)[C@H]3O)c1C2=O (stereo partly specified)	GRIN3A LBD mod 26 (no result: Hep lipid drop)
COc1ccc(N2C[C@H](CSC)[C@@H](CC(=O)Nc3ccccc3)C2=O)cc1	none (no result: Hep lipid drop, GRIN3A LBD mod, JMJD2C inh)
COC(=O)N(C)C[C@H]1OCc2cnnn2CCCC(=O)N([C@H](C)CO)C[C@H]1C	none (no result: Hep lipid drop, GRIN3A LBD mod, JMJD2C inh)
COc1cccc(-c2csc(N3CCN(C(=S)Nc4ccc(Cl)cc4)CC3)n2)c1	GRIN3A LBD mod 10 (no result: Hep lipid drop)
Cc1cccc(NC(=O)CN(C)S(=O)(=O)c2ccc3c(c2)n(C)c(=O)c(=O)n3C)c1C	GRIN3A LBD mod 13
CC(=O)Nc1ccc(/C=C/COC(C)=O)cc1C	none (no result: aDG glyco act, Hep lipid drop, GRIN3A LBD mod, JMJD2C inh)
O=C(O)c1ccccc1C(=O)Nc1ccc(Nc2ccc([N+](=O)[O-])cc2[N+](=O)[O-])cc1	GRIN3A LBD mod 10
CN1CCC(=NNC(=O)CSc2ccc(Cl)cc2)CC1	GRIN3A LBD mod 21
COCOCCn1cc(CN2CCS(=O)(=O)N(Cc3ccc(-c4ccc(Cl)nc4)cc3)C(CC(C)C)C2=O)nn1 (stereo unspecified)	none (no result: Hep lipid drop, GRIN3A LBD mod, JMJD2C inh)
CC(=O)N1C[C@@H](CN2C(=O)CCC2=O)[C@@H]2C[C@H]1c1ccccc1N2C	none (no result: aDG glyco act, Hep lipid drop, GRIN3A LBD mod, JMJD2C inh)
O=c1[nH][nH]c2c1[C@H](CCc1cccc(Cl)c1)O[C@H](CCc1ccccc1)C2	none (no result: Hep lipid drop, GRIN3A LBD mod, JMJD2C inh)
Nc1ccc(-c2nc3ccccc3[nH]2)cc1	none
COc1ccc(CN(CCN2CCOCC2)C(=O)c2cccc(F)c2F)cc1OC	none (no result: aDG glyco act, Hep lipid drop, GRIN3A LBD mod, JMJD2C inh)
CC1(C)CC2CC(C)(CN2C(=O)COC(=O)c2cccc([N+](=O)[O-])c2)C1 (stereo unspecified)	GRIN3A LBD mod 11.2 (no result: Hep lipid drop)
CCOC(=O)Nc1c(Cl)n(C)c(=O)n(C)c1=O	GRIN3A LBD mod 11
O=C(NC1CCCCN(Cc2ccc(OC(F)(F)F)cc2)C1=O)c1ccc2ccccc2c1 (stereo unspecified)	none (no result: aDG glyco act, Hep lipid drop, GRIN3A LBD mod, JMJD2C inh)
COc1cc2nc(SCc3ccc(Cl)cc3Cl)n(Cc3cccs3)c(=N)c2cc1OC	GRIN3A LBD mod 22 (no result: Hep lipid drop)
O=C(CCN1C(=O)/C(=C\c2ccccc2)SC1=S)NNC(=O)c1ccccc1O	GRIN3A LBD mod 12
O=C(N/N=C/c1c[nH]c2ccccc12)c1ccc2c(c1)OCCO2	GRIN3A LBD mod 11
CCC(=O)[C@@H](C)[C@@H](OC(C)=O)[C@H](C)C[C@@H](C)[C@H]1OC(=O)C[C@@]2(O)CC=C(C)C(O2)C(C)=CCCC[C@H](O[C@H]2C[C@@H](OC(N)=O)[C@H](OC(C)=O)[C@@H](C)O2)C=C[C@H](C)C[C@H]1C	none (no result: Hep lipid drop, GRIN3A LBD mod, JMJD2C inh)
CCc1ccc(S(=O)(=O)Nc2cc(SCC(=O)O)c(O)c3ccccc23)cc1	aDG glyco act 8.1, JMJD2C inh inconclusive
Nc1c(Cl)ncnc1N/N=C/c1ccnc2ccccc12	GRIN3A LBD mod 13
CC(=O)N/C(=C\c1cccc([N+](=O)[O-])c1)C(=O)NC1CCCCC1	GRIN3A LBD mod 11.2
CC(C)C[C@H]1COc2cc(Br)ccc2S(=O)(=O)N1Cc1cn(Cc2ccco2)nn1	none (no result: aDG glyco act, Hep lipid drop, GRIN3A LBD mod, JMJD2C inh)
COc1cc(C(=O)Nc2nc(-c3ccc(F)cc3)cs2)ccc1OCC(=O)N1CCOCC1	Hep lipid drop 61
O=C(Nc1ccc(Br)cc1F)c1ccc2c(c1)N(Cc1ccccc1)C(=O)CS2=O (stereo unspecified)	GRIN3A LBD mod 14
CC(=O)Nc1ccc(-c2csc(N/N=C\c3ccncc3)n2)cc1	GRIN3A LBD mod 15
CNc1ncnc2c1cnn2C1CCCCO1 (stereo unspecified)	none (no result: Hep lipid drop, JMJD2C inh)
Cc1cccc(OCCCC(=O)Nc2ccc(S(=O)(=O)Nc3nccs3)cc2)c1C	none
CCOC(=O)C1=C(N)Oc2cc(O)ccc2C1c1cccc(Cl)c1 (stereo unspecified)	GRIN3A LBD mod 13
NCCCn1c(C(=O)c2cc(Cl)c(N)c(Cl)c2)c2ccc(C(F)(F)F)cc2[n+]1[O-]	none (no result: Hep lipid drop)
c1ccc(C(Cc2nc(-c3cccnc3)no2)c2ccccc2)cc1	none
Oc1ccc(Nc2nc(-c3ccccc3)nc3ccccc23)cc1	GRIN3A LBD mod 41.7 (no result: GC-A act, GC-B act)
Cc1ccc(C)c(N2CCN(C(=O)CCc3nc(-c4cccc(Cl)c4)no3)CC2)c1	GRIN3A LBD mod 16.8 (no result: Hep lipid drop, JMJD2C inh)
COC(=O)CSc1nnc(-c2ccc(NS(=O)(=O)c3ccccc3)cc2)o1	none (no result: Hep lipid drop)
COc1ccc(Nc2ncnc3ccccc23)cc1	none

Screens deposited in PubChem by several laboratories.
